Source: ChEMBL document CHEMBL4393661, “PRODRUGS FOR NITROREDUCTASE BASED CANCER THERAPY- 2: Novel amide/Ntr combinations targeting PC3 cancer cells” (Eur J Med Chem, 2019)

What was measured:
[1] = substrate: CS(=O)(=O)OCCN(CCBr)c1c(C(=O)NCCO)cc([N+](=O)[O-])cc1[N+](=O)[O-]; experiment: (§1) Substrate activity at Escherichia coli nitroreductase nfsB assessed as Kcat using NADH as cofactor at […] in Tris-Cl buffer at pH 7.5 by spectrophotometric method
[2] = substrate: NC(=O)c1cc(N(CCCl)CCCl)c([N+](=O)[O-])cc1[N+](=O)[O-]; experiment: as §1
[3] = substrate: NC(=O)c1cc(N2CC2)c([N+](=O)[O-])cc1[N+](=O)[O-]; experiment: as §1
[4] = substrate: CS(=O)(=O)OCCN(CCBr)c1c(C(=O)NCCO)cc([N+](=O)[O-])cc1[N+](=O)[O-]; experiment: (§2) Substrate activity at Escherichia coli nitroreductase nfsB assessed as Km using NADH as cofactor in Tris-Cl buffer at pH 7.5 by spectrophotometric method; format: ADME
[5] = substrate: NC(=O)c1cc(N2CC2)c([N+](=O)[O-])cc1[N+](=O)[O-]; experiment: as §2; format: ADME
[6] = substrate: CCN(C(C)=O)c1cc([N+](=O)[O-])cc([N+](=O)[O-])c1; experiment: (§3) Substrate activity at Staphylococcus saprophyticus nitroreductase assessed as Km using NADPH as cofactor in presence of Tris-Cl buffer at pH 7.5 by spectrophotometric method; format: ADME
How it was run: (§4)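 Michaelis–Menten parameters for recombinant Ssap-NtrB were measured spectrophotometrically at 25 °C in 25 mM Tris-Cl buffer pH 7.5 containing 5% DMSO as cosolvent.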

[7] = substrate: NC(=O)c1cc(N2CC2)c([N+](=O)[O-])cc1[N+](=O)[O-]; experiment: as §3; format: ADME; how it was run: as §4

B1: Oxygen-insensitive NAD(P)H nitroreductase (Escherichia coli K-12), P38489 (protein)
chain: MDIISVALKRHSTKAFDASKKLTPEQAEQIKTLLQYSPSSTNSQPWHFIVASTEEGKARVAKSAAGNYVFNERKMLDASHVVVFCAKTAMDDVWLKLVVDQEDADGRFATPEAKAANDKGRKFFADMHRKDLHDDAEWMAKQVYLNVGNFLLGVAALGLDAVPIEGFDAAILDAEFGLKEKGYTSLVVVPVGHHSVEDFNATLPKSRLPQNITLTEV
- kcat [1]: 60 s⁻¹
- kcat [2]: 26.4 s⁻¹
- kcat [3]: 62 s⁻¹

B2: Oxygen-insensitive NAD(P)H nitroreductase (Escherichia coli K-12) (protein)
chain: B1 chain
- Km [4]: 4500 µM
- kcat/Km [4]: 13000 M⁻¹ s⁻¹
- Km [5]: 11000 µM
- kcat/Km [5]: 5600 M⁻¹ s⁻¹

B3: Putative nitroreductase (Staphylococcus saprophyticus subsp. saprophyticus ATCC 15305 = NCTC 7292) (protein)
chain: MINNNFEEILMNRKSVKVFDEQVKIPKAEMDEMIKKATTAPSSVNMQPWRFLVVESDEGKDTLRPLIRFNTRQNDSSAAMVVIFGDMKSQTNAEEIYGNAVKHDLMPEEVKQEMLKKVIPLYDNAPKEQMNDIVKIDSSLAAMQFMLVAKAHGYDTNPIGGFESDQIADAFGIDSERYVPVLIVAIGKAKNPAHGSYRLPTETVTKYV
- Km [6]: 96.9 µM
- Km [7]: 1070 µM
- kcat [7]: 2.26 s⁻¹
- kcat/Km [7]: 2120 M⁻¹ s⁻¹
